Values after ≈ are worked out from the molar mass of the structure shown.
What was measured:
[1] = Metabolic stability in human liver microsomes assessed as intrinsic clearance; type: ADME, Microsome
[2] = Apparent permeability across apical to basolateral side in human Caco2 cells; type: ADME, cell-based; details: Caco-2
Method in brief: (§1)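 Bidirectional permeability was measured in the apical-to-basolateral and basolateral-to-apical directions.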

[3] = AUC in mouse at 2 umol/kg, po administered using cassette dosing; type: ADME, organism-based; details: in vivo
Method in brief: (§2)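 Mouse PK by cassette dosing. The combined compounds were given orally at 2 μmol/kg and intravenously at 1 μmol/kg. PK parameters were derived from the plasma profiles.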

[4] = Protein binding in mouse plasma; type: ADME, cell-free; details: read-out: PPB (converted)
Method in brief: (§3)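 Plasma protein binding was determined in human or mouse plasma.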

[5] = Bioavailability in mouse at 2 umol/kg, po and 1 umol/kg, iv administered using cassette dosing; type: ADME, organism-based; details: in vivo; method in brief: as §2
[6] = Half life in mouse at 1 umol/kg, iv administered using cassette dosing; type: ADME, organism-based; details: in vivo; method in brief: as §2
[7] = Protein binding in human plasma; type: ADME, cell-free; details: read-out: PPB (converted); method in brief: as §3
[8] = Metabolic stability in mouse liver microsomes assessed as intrinsic clearance; type: ADME, Microsome
[9] = Unbound clearance in mouse at 2 umol/kg, po and 1 umol/kg, iv administered using cassette dosing; type: ADME, organism-based; details: in vivo; method in brief: as §2
[10] = Volume of distribution at steady state in mouse at 2 umol/kg, po and 1 umol/kg, iv administered using cassette dosing; type: ADME, organism-based; details: in vivo, read-out: Vdss; method in brief: as §2
[11] = Half life in mouse at 2 umol/kg, po administered using cassette dosing; type: ADME, organism-based; details: in vivo; method in brief: as §2
[12] = Clearance in mouse at 2 umol/kg, po and 1 umol/kg, iv administered using cassette dosing; type: ADME, organism-based; details: in vivo; method in brief: as §2
[13] = Solubility of compound in aqueous medium at pH 6.8; type: physicochemical
Method in brief: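 Solubility was measured in the second fluid of the Japanese Pharmacopoeia Disintegration Test (pH 6.8).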

[14] = Apparent permeability across basolateral to apical side in human Caco2 cells; type: ADME, cell-based; details: Caco-2; method in brief: as §1
[15] = Drug metabolism in human hepatocytes assessed as cyclopentyl derived oxidative adduct formation by mass spectrometry; type: ADME, cell-based, Hepatocyte
[16] = Drug metabolism in human hepatocytes assessed as central triazolo-pyridine core derived metabolic soft spot formation by mass spectrometry; type: ADME, cell-based, Hepatocyte

CLH [1]	Papp A→B [2]	AUC [3]	fraction unbound [4]	bioavailability [5]	half-life [6]	fraction unbound [7]	CLH [8]	CL free [9]	Vd [10]	half-life [11]	clearance [12]	solubility [13]	Papp B→A [14]	Structure (SMILES)	further results
< 10 µL/min/mg														Cc1ccc(C(=O)Nc2cn3ncnc3c(CN3CCN(C(=O)C4CCC(F)(F)C4)[C@@H](C)C3)c2C)cn1 (stereo partly specified)	
< 10 µL/min/mg														Cc1ccc(C(=O)Nc2cn3ncnc3c(CN3CCN(C(=O)CCC(F)(F)F)[C@@H](C)C3)c2C)cn1	
240 µL/min/mg														Cc1ccc(C(=O)Nc2cn3ncnc3c(CN3CCN(C(=O)C(C)C)[C@@H](C)C3)c2C)cn1	
< 10 µL/min/mg	9.6 ×10⁻⁶ cm/s	2.3 µM·h	0.233	110%	1 h	0.139	< 10 µL/min/mg	75 mL/min/kg	1.1 L/kg	1.1 h	18.3 mL/min/kg	200 µM (≈ 114 µg/mL)	36 ×10⁻⁶ cm/s	Cc1ccc(C(=O)Nc2cn3ncnc3c(CN3CCN(C(=O)CC(C(F)(F)F)C(F)(F)F)[C@@H](C)C3)c2C)cn1	
59 µL/min/mg														Cc1ccc(C(=O)Nc2cc3nncn3c(CN3CCN(C(=O)C4CCCC4)[C@@H](C)C3)c2C)cn1	
20 µL/min/mg														Cc1ccc(C(=O)Nc2cn3ncnc3c(CN3CCN(C(=O)CC(C)C)[C@@H](C)C3)c2C)cn1	
< 10 µL/min/mg														Cc1ccc(C(=O)Nc2cn3ncnc3c(CN3CCN(C(=O)C4CCOCC4)[C@@H](C)C3)c2C)cn1	
21 µL/min/mg														Cc1ccc(C(=O)Nc2cn3ncnc3c(CN3CCN(C(=O)c4ccccc4)[C@@H](C)C3)c2C)cn1	
32 µL/min/mg	2.5 ×10⁻⁶ cm/s	0.84 µM·h	0.212	47%	1.4 h	0.227	11 µL/min/mg	88.3 mL/min/kg	0.77 L/kg	1.2 h	18.3 mL/min/kg	190 µM (≈ 90.4 µg/mL)	46 ×10⁻⁶ cm/s	Cc1ccc(C(=O)Nc2cn3ncnc3c(CN3CCN(C(=O)C4CCCC4)[C@@H](C)C3)c2C)cn1	Drug metabolism [15]: Metabolite_Detected; Drug metabolism [16]: Metabolite_Notdetected
10 µL/min/mg	31 ×10⁻⁶ cm/s	15 µM·h	0.135	120%	3.9 h	0.082	30 µL/min/mg	18.3 mL/min/kg	0.8 L/kg	3.6 h	2.5 mL/min/kg	170 µM (≈ 97.3 µg/mL)	51 ×10⁻⁶ cm/s	Cc1ccc(C(=O)Nc2cn3ncnc3c(O[C@H]3CCN(C(=O)CC(C(F)(F)F)C(F)(F)F)[C@@H](C)C3)c2C)cn1	
28 µL/min/mg														Cc1ccc(C(=O)Nc2cn3ncnc3c(O[C@@H]3CCN(C(=O)CC(C(F)(F)F)C(F)(F)F)[C@@H](C)C3)c2C)cn1	
88 µL/min/mg	40 ×10⁻⁶ cm/s	0.49 µM·h	0.043	48%	0.7 h	0.003	110 µL/min/mg	767 mL/min/kg	1.6 L/kg	0.7 h	33.3 mL/min/kg	71 µM (≈ 32.1 µg/mL)	55 ×10⁻⁶ cm/s	Cc1ccc(C(=O)Nc2cc(F)cc(CN3CCN(C(=O)C4CCCC4)[C@@H](C)C3)c2C)cn1	

— ChEMBL document CHEMBL4342512, “Discovery of [1,2,4]Triazolo[1,5-a]pyridine Derivatives as Potent and Orally Bioavailable RORγt Inverse Agonists” (ACS Med Chem Lett, 2020)
